Data: ChEMBL document CHEMBL3046601, “Synthesis and herbicidal activity of N,N-diethyl-3-(arylselenonyl)-1H-1,2,4-triazole-1-carboxamide” (2006)

Legend:
Assay type in all cases: functional
[1] = Herbicidal activity against semen euphorbiae assessed as inhibition of weed growth at 500 ug/mL measured 15 days post compound treatment by pot-culture method; settings: 360 h; read-out: GI
In short: (§1)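 Pot-culture assay on whole plants. Compounds were dissolved in toluene, diluted in water, and emulsified with a drop of Tween 80. Five parallel tests per compound, each compared with an untreated control, read as the ratio of growth inhibition. The 500 µg/mL level was the preliminary screen; the follow-up used 0.9375–15 µg/mL on cucumber, rice and semen euphorbiae.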

[2] = tested on: Cucumis sativus; assay: Herbicidal activity against Cucumis sativus jinyou 15 (cucumber) assessed as inhibition of weed growth at 500 ug/mL measured 15 days post compound treatment by pot-culture method; settings: jinyou 15, 360 h, read-out: GI; in short: as §1
[3] = tested on: Echinochloa crus-galli; assay: Herbicidal activity against semen euphorbiae assessed as inhibition of weed growth at 7.5 ug/mL measured 15 days post compound treatment by pot-culture method; settings: 360 h, read-out: GI; in short: as §1
[4] = tested on: Oryza sativa; assay: Toxicity against Oryza sativa xiuanyou 63 (rice) assessed as growth inhibition at 7.5 ug/mL measured 15 days post compound treatment by pot-culture method; settings: xiuanyou 63, 360 h, read-out: GI; in short: as §1
[5] = tested on: Cucumis sativus; assay: Herbicidal activity against Cucumis sativus jinyou 15 (cucumber) assessed as inhibition of weed growth at 3.75 ug/mL measured 15 days post compound treatment by pot-culture method; settings: jinyou 15, 360 h, read-out: GI; in short: as §1
[6] = tested on: Echinochloa crus-galli; assay: Herbicidal activity against semen euphorbiae assessed as inhibition of weed growth at 15 ug/mL measured 15 days post compound treatment by pot-culture method; settings: 360 h, read-out: GI; in short: as §1
[7] = tested on: Echinochloa crus-galli; assay: Herbicidal activity against semen euphorbiae assessed as inhibition of weed growth at 3.75 ug/mL measured 15 days post compound treatment by pot-culture method; settings: 360 h, read-out: GI; in short: as §1
[8] = tested on: Echinochloa crus-galli; assay: Herbicidal activity against semen euphorbiae assessed as inhibition of weed growth at 1.875 ug/mL measured 15 days post compound treatment by pot-culture method; settings: 360 h, read-out: GI; in short: as §1
[9] = tested on: Echinochloa crus-galli; assay: Herbicidal activity against semen euphorbiae assessed as inhibition of weed growth at 0.9375 ug/mL measured 15 days post compound treatment by pot-culture method; settings: 360 h, read-out: GI; in short: as §1
[10] = tested on: Oryza sativa; assay: Toxicity against Oryza sativa xiuanyou 63 (rice) assessed as growth inhibition at 15 ug/mL measured 15 days post compound treatment by pot-culture method; settings: xiuanyou 63, 360 h, read-out: GI; in short: as §1
[11] = tested on: Oryza sativa; assay: Toxicity against Oryza sativa xiuanyou 63 (rice) assessed as growth inhibition at 3.75 ug/mL measured 15 days post compound treatment by pot-culture method; settings: xiuanyou 63, 360 h, read-out: GI; in short: as §1
[12] = tested on: Oryza sativa; assay: Toxicity against Oryza sativa xiuanyou 63 (rice) assessed as growth inhibition at 0.9375 ug/mL measured 15 days post compound treatment by pot-culture method; settings: xiuanyou 63, 360 h, read-out: GI; in short: as §1
[13] = tested on: Oryza sativa; assay: Toxicity against Oryza sativa xiuanyou 63 (rice) assessed as growth inhibition at 1.875 ug/mL measured 15 days post compound treatment by pot-culture method; settings: xiuanyou 63, 360 h, read-out: GI; in short: as §1
[14] = tested on: Cucumis sativus; assay: Herbicidal activity against Cucumis sativus jinyou 15 (cucumber) assessed as inhibition of weed growth at […] measured 15 days post compound treatment by pot-culture method; settings: jinyou 15, 360 h, read-out: GI; in short: as §1

**Q.** Which inhibition of growth at 500 µg/mL [1] does the source give for `CCN(CC)C(=O)n1cnc([Se](=O)(=O)c2ccccc2)n1` here?
**A.** 4.18%

**Q.** What about the inhibition of growth at 500 µg/mL [2] of the same compound?
**A.** 8.75%

**Q.** With `CCN(CC)C(=O)n1cnc([Se](=O)(=O)c2ccc(F)c(F)c2)n1` as the compound, how does the inhibition of growth at 500 µg/mL [1] read?
**A.** 44.3%

**Q.** What about the inhibition of growth at 500 µg/mL [2] of the same compound?
**A.** 44%

**Q.** What does the source list for `CCN(CC)C(=O)n1cnc([Se](=O)(=O)c2cccc(C(F)(F)F)c2)n1`?
**A.** inhibition of growth at 500 µg/mL [1]: 25.2%; inhibition of growth at 500 µg/mL [2]: 18.5%

**Q.** Which inhibition of growth at 7.5 µg/mL [3] does the source give for `CCN(CC)C(=O)n1cnc([Se](=O)(=O)c2c(C)cccc2C)n1` here?
**A.** 88.9%

**Q.** And the inhibition of growth at 7.5 µg/mL [4]?
**A.** 2.8%

**Q.** What about the inhibition of growth at 3.75 µg/mL [5] of the same compound?
**A.** 100%

**Q.** And the inhibition of growth at 500 µg/mL [1]?
**A.** 100%

**Q.** And the inhibition of growth at 500 µg/mL [2]?
**A.** 100%

**Q.** For `CCN(CC)C(=O)n1cnc([Se](=O)(=O)c2ccc(Cl)cc2)n1`, which inhibition of growth at 500 µg/mL [1] is on record?
**A.** 17%

**Q.** What about the inhibition of growth at 500 µg/mL [2] of the same compound?
**A.** 18.6%

**Q.** With `CCN(CC)C(=O)n1cnc([Se](=O)(=O)c2c(C)cc(C)cc2C)n1` as the compound, how does the inhibition of growth at 7.5 µg/mL [3] read?
**A.** 91.1%

**Q.** What about the inhibition of growth at 7.5 µg/mL [4] of the same compound?
**A.** 8.3%

**Q.** What about the inhibition of growth at 3.75 µg/mL [5] of the same compound?
**A.** 100%

**Q.** What about the inhibition of growth at 500 µg/mL [1] of the same compound?
**A.** 100%

**Q.** And the inhibition of growth at 500 µg/mL [2]?
**A.** 100%

**Q.** Which results are given for `CCN(CC)C(=O)n1cnc([Se](=O)(=O)c2ccc([N+](=O)[O-])cc2)n1`?
**A.** inhibition of growth at 500 µg/mL [1]: 46.4%; inhibition of growth at 500 µg/mL [2]: 26.9%

**Q.** For `CCN(CC)C(=O)n1cnc([Se](=O)(=O)c2ccc(F)cc2F)n1`, which inhibition of growth at 500 µg/mL [1] is on record?
**A.** 53.9%

**Q.** What about the inhibition of growth at 500 µg/mL [2] of the same compound?
**A.** 33.9%

**Q.** For `CCN(CC)C(=O)n1cnc([Se](=O)(=O)c2ccc(C(F)(F)F)c(Cl)c2)n1`, which inhibition of growth at 500 µg/mL [1] is on record?
**A.** 45.6%

**Q.** What about the inhibition of growth at 500 µg/mL [2] of the same compound?
**A.** 15.3%

**Q.** With `CCN(CC)C(=O)n1cnc([Se](=O)(=O)c2ccc(F)c(Cl)c2)n1` as the compound, how does the inhibition of growth at 500 µg/mL [1] read?
**A.** 39.6%

**Q.** And the inhibition of growth at 500 µg/mL [2]?
**A.** 10.7%

**Q.** What does the source list for `CCN(CC)C(=O)n1cnc([Se](=O)(=O)c2ccc(OC)cc2)n1`?
**A.** inhibition of growth at 500 µg/mL [1]: 63.9%; inhibition of growth at 500 µg/mL [2]: 30.3%

**Q.** Which inhibition of growth at 500 µg/mL [1] does the source give for `CCN(CC)C(=O)n1cnc([Se](=O)(=O)c2ccc(C)cc2C)n1` here?
**A.** 51%

**Q.** What about the inhibition of growth at 500 µg/mL [2] of the same compound?
**A.** 42%

**Q.** Which results are given for `CCN(CC)C(=O)n1cnc(S(=O)(=O)c2c(C)cc(C)cc2C)n1` [CAFENSTROLE]?
**A.** inhibition of growth at 15 µg/mL [6]: 100%; inhibition of growth at 7.5 µg/mL [3]: 95.6%; inhibition of growth at 3.75 µg/mL [7]: 84.4%; inhibition of growth at 1.875 µg/mL [8]: 46.7%; inhibition of growth at 0.9375 µg/mL [9]: 17.8%; inhibition of growth at 15 µg/mL [10]: 100%; inhibition of growth at 3.75 µg/mL [11]: 47.2%; inhibition of growth at 7.5 µg/mL [4]: 72%; inhibition of growth at 0.9375 µg/mL [12]: 0%; inhibition of growth at 1.875 µg/mL [13]: 13.9%; inhibition of growth [14]: 100%; inhibition of growth at 500 µg/mL [1]: 100%; inhibition of growth at 500 µg/mL [2]: 100%
